Test results as given in paper PMC4486263 (Journal of biomolecular screening, 2014).
“Also recorded” adds a separate entry of the source. Values belong to the compound of their own block, whether it stands above or below them.

Key:
Six1-Eya2 interaction = biological target: T1, Six1-Eya2 interaction (Homo sapiens, UniProt O00167+Q15475); assay: Counterscreen AlphaScreen assay, Six1-Eya2; type: binding; details: 20 nM to 50 μM
T1 sequence (Q15475 1-284): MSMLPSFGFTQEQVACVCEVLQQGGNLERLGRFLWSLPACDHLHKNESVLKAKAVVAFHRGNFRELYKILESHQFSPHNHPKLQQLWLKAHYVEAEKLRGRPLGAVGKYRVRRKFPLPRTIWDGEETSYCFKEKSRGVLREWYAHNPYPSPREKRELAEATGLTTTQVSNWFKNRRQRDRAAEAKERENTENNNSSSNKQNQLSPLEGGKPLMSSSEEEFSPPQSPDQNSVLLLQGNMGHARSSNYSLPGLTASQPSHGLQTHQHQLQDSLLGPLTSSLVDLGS
T1 sequence (O00167 1-538): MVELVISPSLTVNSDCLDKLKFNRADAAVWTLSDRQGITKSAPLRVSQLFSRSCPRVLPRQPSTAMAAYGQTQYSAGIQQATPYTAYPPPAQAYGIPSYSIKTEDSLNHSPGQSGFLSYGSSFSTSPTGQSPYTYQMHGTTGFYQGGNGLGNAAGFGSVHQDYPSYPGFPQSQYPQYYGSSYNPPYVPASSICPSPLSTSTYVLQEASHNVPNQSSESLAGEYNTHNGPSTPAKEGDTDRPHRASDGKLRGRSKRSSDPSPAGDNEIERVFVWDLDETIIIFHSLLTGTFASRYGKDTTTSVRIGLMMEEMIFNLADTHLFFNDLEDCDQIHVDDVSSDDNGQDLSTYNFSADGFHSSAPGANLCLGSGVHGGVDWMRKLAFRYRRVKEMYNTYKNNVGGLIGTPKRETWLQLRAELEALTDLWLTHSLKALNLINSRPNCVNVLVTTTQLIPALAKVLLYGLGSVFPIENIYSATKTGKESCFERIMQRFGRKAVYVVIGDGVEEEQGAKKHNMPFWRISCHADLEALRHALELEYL
Method in brief: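 Counterscreen AlphaScreen with 200 nM 6xHis-Eya2 and GST-Six1 in 50 mM Tris pH 8.0, 250 mM NaCl, 0.05% BSA, 0.02% Tween-20. Test compound was added at 20 nM to 50 μM. Glutathione donor and Ni-chelate acceptor beads were added from a 25 ng/μL (each) bead solution. Incubated 2 h at 25 °C, then read in AlphaScreen mode.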

[1] = biological target: CtBP1-E1A peptide interaction (Homo sapiens, UniProt Q13363); assay: Fluorescence polarization assay with FITC-labeled E1A 14-mer peptide; type: binding; details: for disruption of the CtBP1-peptide interaction (in words): up to 100 μM
CtBP1-E1A interaction [2] = biological target: T2, CtBP1-E1A interaction (Homo sapiens, UniProt Q13363); assay: CtBP1-E1A AlphaScreen assay; type: binding; details: for disruption of the CtBP1-E1A interaction (in words): up to 100 μM
CtBP1-E1A interaction [3] = biological target: T2, CtBP1-E1A interaction; assay: Competitive ELISA; type: binding; details: read-out: IC50, disruption of the CtBP1-E1A interaction
Method in brief: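 Plates coated with His-tagged CtBP1 (E. coli-expressed, Ni-affinity then size-exclusion purified) in 50 mM Tris pH 8.0, 250 mM NaCl, 1 h at 25 °C. Blocked 1 h with 1% BSA/0.05% Tween-20 in 50 mM Tris pH 8.0, 250 mM NaCl, 1 mM TCEP. GST-Ad5 E1A was added with increasing test compound concentrations in triplicate for 1 h at 25 °C. Detection used rabbit anti-GST (1:1500), then goat anti-rabbit (1:2500), 1 h each, and ABTS absorbance.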

lactate dehydrogenase = assay: Lactate dehydrogenase enzymatic assay; type: biochemical
Method in brief: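 Lactate dehydrogenase at 5 nM in PBS with 100 μM NADH. Incubated with 5 μM pyruvate or varying test compound concentrations for 1 min at 30 °C. NADH consumption monitored spectrophotometrically at 340 nm; activity as nmol/min/mg protein.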

CtBP1 = CtBP1 (Homo sapiens, UniProt Q13363); assay: CtBP1 enzymatic assay; type: biochemical; details: NADH oxidation, 340 nm
Method in brief: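 E. coli-expressed His-CtBP1 (2 μM) in PBS with NADH. Test compound was added at increasing concentrations in 100 μL reactions after a 2 min incubation at 30 °C. Substrate reduction followed as NADH disappearance at 340 nm by spectrophotometer. Activity expressed as nmol NADH/min/mg protein.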

NCI 60 tumor-cell panel = details: ref http://dtp.nci.nih.gov/; cited from earlier work
[4] = system: MEF3 promoter (SIX1 transcriptional complex); assay: MEF3 promoter luciferase reporter assay in H1299 cells; type: cell-based; details: 18 hrs, normalized to Renilla
Method in brief: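 H1299 cells were seeded at 2000 cells/well and adhered overnight. FuGENE 6 transfection used 60 ng/well pGL3-MEF3 promoter, 40 ng/well Six1, 30 ng/well Eya2 and 14 ng/well Renilla luciferase. After 10 h, cells were treated with varying test compound concentrations for 18 h. Dual-luciferase read-out after passive lysis, with Firefly normalised to Renilla.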

[5] = system: CtBP1-mediated repression of the E-cadherin promoter; assay: E-cadherin promoter luciferase reporter assay in H1299 cells; type: cell-based; details: 18 hrs, normalized to Renilla
Method in brief: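 H1299 cells were seeded at 2000 cells/well and adhered overnight. FuGENE 6 transfection used 30 ng/well pGL3-E-cadherin promoter plus 10 ng/well Renilla luciferase. After 10 h, cells were treated with varying test compound concentrations for a further 18 h. Passive lysis, then dual-luciferase measurement with Firefly normalised to Renilla.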

SMILES: O.c1cnc2c(c1)ccc1cccnc12 [10-phenanthroline monohydrate]
inhibition of the Six1-Eya2 interaction (Six1-Eya2 interaction): efficiently inhibited

SMILES: CCCn1c(=O)c2[nH]c(C3CCCC3)nc2n(CCCOC(=O)c2ccc(S(=O)(=O)F)cc2)c1=O [FSCPX]
disruption of the CtBP1-peptide interaction (in words) [1]: inactive; also recorded: unable to disrupt
inhibition of the Six1-Eya2 interaction (Six1-Eya2 interaction): did not inhibit

SMILES: CSCCC(=O)C(=O)O [MTOB, 4-methylthio-2-oxobutanoic acid]
disruption of the CtBP1-peptide interaction (in words) [1]: ineffective at disrupting the interaction; also recorded: unable to inhibit
disruption of the CtBP1-E1A interaction (in words) (CtBP1-E1A interaction [2]): ineffective at disrupting the interaction; also recorded: unable to inhibit; also recorded: unable to affect the protein interaction

SMILES: CCCCc1ccc(C(=O)O)nc1 [fusaric acid]
disruption of the CtBP1-peptide interaction (in words) [1]: inactive; also recorded: unable to disrupt
inhibition of the Six1-Eya2 interaction (Six1-Eya2 interaction): did not inhibit

SMILES: Nc1c(S(=O)(=O)O)cc(Nc2ccc(Nc3nc(Cl)nc(Nc4cccc(S(=O)(=O)O)c4)n3)c(S(=O)(=O)O)c2)c2c1C(=O)c1ccccc1C2=O [reactive blue 2]
inhibition of the Six1-Eya2 interaction (Six1-Eya2 interaction): efficiently inhibited

Second part, led by results:

inhibition of the Six1-Eya2 interaction (Six1-Eya2 interaction): efficiently inhibited
SMILES: O=C1c2ccccc2C(=O)c2c(NCCc3ccc(O)cc3)ccc(NCCc3ccc(O)cc3)c21 [JFD00244]

IC50 (CtBP1-E1A interaction [3]): 10 ± 1.3 µM
IC50 ([1]; read-out: IC50, CtBP1-E1A peptide interaction, 3 μM CtBP1, 5 nM FITC-E1A peptide): 0.61 ± 0.12 µM
maximal activity as CtBP1 substrate (CtBP1): 28.5 ± 4.9 nmol/min/mg protein
IC50 (CtBP1-E1A interaction [2]; read-out: IC50, inhibition of the CtBP1-E1A interaction): 2.9 µM
SMILES: O=C1C(SCCO)=C(SCCO)C(=O)c2ccccc21 [NSC95397]
disruption of the CtBP1-peptide interaction (in words) [1]: able to disrupt the interaction; also recorded: efficiently inhibits
inhibition of LDH (pyruvate reduction) (lactate dehydrogenase; 5 μM pyruvate, up to 100 μM compound): did not significantly inhibit; also recorded: unable to detect any inhibition; also recorded: unable to inhibit
substrate of LDH (NADH consumption without pyruvate) (lactate dehydrogenase; increasing concentrations, no pyruvate): nor did it exhibit significant consumption of NADH; also recorded: did not detect a significant loss in NADH levels
average GI50s over all cell lines (NCI 60 tumor-cell panel): 1.04 µM
luciferase activity, MEF3 promoter [4]: unaltered; also recorded: has no effect
inhibition of the Six1-Eya2 interaction (Six1-Eya2 interaction): did not inhibit; also recorded: does not inhibit; also recorded: did not detect a loss of AlphaScreen signal
luciferase activity, E-cadherin promoter [5]: able to disrupt CtBP-mediated transcriptional repression; also recorded: increased with increasing concentrations; also recorded: can reverse CtBP-mediated transcriptional repression
disruption of the CtBP1-E1A interaction (in words) (CtBP1-E1A interaction [2]): able to disrupt the interaction; also recorded: efficiently inhibits

inhibition of the Six1-Eya2 interaction (Six1-Eya2 interaction): efficiently inhibited
SMILES: O=C1O/C(=C/Br)CCC1c1cccc2ccccc12 (centres unmarked) [bromoenol lactone]

LDH activity with substrate (lactate dehydrogenase): 9680 ± 558 nmol/min/mg protein
SMILES: CC(=O)C(=O)O [pyruvate]
